What is called MIC is the lowest concentration that inhibits growth of the organism. What is called CC50 is the concentration giving 50% cytotoxicity.

Converted amounts (≈) assume the structure as drawn.

The subject of data set [1] is Mycobacterium tuberculosis. Briefly: Antimycobacterial activity against Mycobacterium tuberculosis H37Rv ATCC 27294 assessed as reduction in bacterial growth by resazurin reduction microplate assay. It counts as functional. The method in brief: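 REMA in Middlebrook 7H9 broth with 10% ADC. Compounds dissolved at 1 mg/mL in DMSO and diluted to 50 μg/mL in broth containing 5% DMSO. Ten-point two-fold dilutions gave 25.0 to 0.05 μg/mL. Growth and sterility controls on each plate. MIC was the lowest concentration preventing the blue-to-pink change.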

Data set [2] is described as follows: Cytotoxicity against African green monkey Vero cells assessed as reduction in cell viability incubated for 24 hrs by MTT assay. Format: cell-based. The settings on record: chlorocebus sabaeus. The method in brief:
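Vero cells kept in DMEM with 4.5 mg/mL glucose and 10% inactivated FBS at 37 °C, 5% CO2. Seeded at 30,000 cells/well and grown 24 h, then exposed to 5, 10, 25 and 50 μM for 24 h. Control was medium with 1% DMSO. MTT 0.5 mg/mL in HBSS for 3 h; formazan dissolved in DMSO and read at 570–690 nm. CC50 taken from survival relative to untreated cells.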
On the technique in general: Tetrazolium dyes change colour on reduction, which living cells bring about.

The nature of data set [3]: Selectivity index, ratio of CC50 for African green monkey Vero cells to MIC for Mycobacterium tuberculosis H37Rv ATCC 27294. It counts as toxicity. The settings on record: read-out: Selectivity Index.
The nature of data set [4]: Selectivity index, ratio of CC50 for African green monkey Vero cells to MIC for Mycobacterium tuberculosis CDCT-27. Format: toxicity. The settings on record: read-out: Selectivity Index.
Data set [5] in a line: Selectivity index, ratio of CC50 for African green monkey Vero cells to MIC for Mycobacterium tuberculosis CDCT-16. Format: toxicity. The settings on record: read-out: Selectivity Index.

`CCCCC(=O)[Se]CC1=C(C)C(=O)c2ccccc2C1=O`: in data set [1], the MIC was greater than 10 µM.
For the molecule `CC1=C(C[Se]C(=O)c2ccccc2)C(=O)c2ccccc2C1=O`, the CC50 at 24 h in data set [2] was greater than 50 µM. Also, the selectivity ratio was greater than 23.8 in data set [3], greater than 62.5 in data set [4] and greater than 62.5 in data set [5]. For the same molecule, in data set [1], the MIC turned out to be 2.1 µM (≈ 0.775 µg/mL).
On to `CCc1ccc(C(=O)[Se]CC2=C(C)C(=O)c3ccccc3C2=O)cc1`, for which, in data set [1], the MIC was greater than 10 µM.
Regarding `NNC(=O)c1ccncc1` [ISONIAZID], the CC50 at 24 h in data set [2] was greater than 50 µM. Further, the selectivity ratio in data set [3] was greater than 22.7. In addition, the MIC in data set [1] amounted to 2.2 µM (≈ 0.302 µg/mL).
Regarding `CC1=C(C[Se]C(=O)c2ccccc2C)C(=O)c2ccccc2C1=O`, in data set [2], the 50% cytotoxic concentration (CC50) at 24 h turned out to be 7.7 µM. Besides, the selectivity ratio was 0.9 in data set [3], 2.5 in data set [4] and 2.5 in data set [5]. Besides, the MIC in data set [1] came out at 8.1 µM (≈ 3.1 µg/mL).
As to `CC1=C(C[Se]C(=O)c2ccc(F)cc2)C(=O)c2ccccc2C1=O`, the CC50 at 24 h in data set [2] is greater than 50 µM. In addition, the results for the selectivity ratio in data set [3], in data set [4] and in data set [5] were greater than 6.2, greater than 16.1 and greater than 62.5, respectively. Moreover, the MIC in data set [1] stood at 8 µM (≈ 3.1 µg/mL).
Regarding `COc1ccc(C(=O)[Se]CC2=C(C)C(=O)c3ccccc3C2=O)cc1`, the MIC in data set [1] was greater than 10 µM.
On the same count and under the same terms, under `CC1=C(C[Se]C(=O)c2ccc(Cl)cc2)C(=O)c2ccccc2C1=O` stands greater than 10 µM; under `CC1=C(C[Se]C(=O)c2ccc(C)cc2)C(=O)c2ccccc2C1=O`, greater than 10 µM.
The same measure, in the same setting: with `CCCC(C)C(=O)[Se]CC1=C(C)C(=O)c2ccccc2C1=O` (centres undefined) the figure was greater than 10 µM.

Source of the values: ChEMBL document CHEMBL4706607, “Anti-tubercular profile of new selenium-menadione conjugates against Mycobacterium tuberculosis H37Rv (ATCC 27294) strain and multidrug-resistant clinical isolates” (Eur J Med Chem, 2021).
